Measurements from ChEMBL document CHEMBL5038597 (J Med Chem, 2021).
The source made the active and inactive calls. The calls are words filed in the database; no cut-off is given here.

Assays:
[1] = test system: THP-1; test: Induction of phagocytosis in human THP-1-MF0 macrophages at 100 nM pretreated for 30 mins followed by fluorescently labeled Escherichia coli derived bio-particles addition and measured after 2 hrs; format: functional, cell-based; conditions: time 2.5 hrs
Summary of the method: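 THP-1 monocytes differentiated with 16 nM PMA 48 h plus 24 h rest; 1 × 10⁵ macrophages/well in 0.1% serum adhered 1.5 h, treated 30 min (1 fM–1 μM), medium replaced with fluorescent E. coli bioparticles for 2 h at 37 °C in dark; trypan blue quench 1 min; bottom-read fluorescence Ex480/Em520; fold change vs vehicle, n = 3.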

[2] = test system: THP-1; test: Anti-inflammatory activity against human THP-1 monocytes assessed as […] in LPS-induced IL-8 release at 1 nM by multiplex chemiluminescence detection method; format: functional, cell-based
Summary of the method: (§1)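 THP-1-Lucia NF-κB monocytes (1 × 10⁵/well, 0.1% FBS medium) pretreated 30 min with compound (ethanol stock, final 0.1% ethanol vehicle), then 50 ng/mL LPS for 24 h.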

[3] = test system: THP-1; test: Anti-inflammatory activity against human THP-1 monocytes assessed as reduction in LPS-induced IL-1beta release at 0.01 nM to 100 nM pretreated for 30 mins followed LPS stimulation and measured after 24 hrs by multiplex chemiluminescence detection method; format: functional; conditions: time 24.5 hrs; summary of the method: as §1
[4] = test system: HEK293; test: Agonist activity at ALX/FPR2 receptor (unknown origin) expressed in HEK-293 cells assessed as increase in calcium flux at 0.01 to 100 nM by Fluo-4 staining based assay; format: cell-based; conditions: Homo sapiens, filed as agonist, dose 0.01-100 nM
Summary of the method: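 HEK-293 cells stably double-transfected with ALX/FPR2 and Gαq (Geneticin 500 and Hygromycin 100 μg/mL selection); wild-type HEK-293 as specificity control. Cultured 18 h, loaded with Fluo-4 (37 °C, 1 h), compounds injected in-reader (10 pM–100 nM). Baseline-to-peak calcium fluorescence difference expressed as % of LXA₄ peak; ATP 1 μM and W-peptide 2 nM positive controls; n = 3 independent experiments.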

[5] = molecular target: T1, Nuclear factor NF-kappa-B complex (Homo sapiens) (UniProt Q00653+P19838+Q04206); test: Inhibition of TNFalpha-stimulated NF-kappaB activity (unknown origin) expressed in mouse primary smooth muscle cells at 0.1 nM pretreated for 30 mins followed by TNFalpha stimulation and incubated for 24 hrs by SEAP reporter gene assay; format: cell-based; conditions: time 24.5 hrs
Summary of the method: (§2)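 Mouse primary vascular SMCs in DMEM with 25 mM glucose, serum-restricted (1% FBS) 24 h, transfected 24 h with pNF-κB-SEAP, pretreated 30 min, then TNF-α 1 ng/mL for 24 h; 0.1% ethanol vehicle. Secreted alkaline phosphatase measured in supernatant; fold change vs vehicle, mean ± SEM of 6–8 independent experiments.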

[6] = test system: THP-1; test: Cytoprotection against LPS-stimulated human THP-1 monocytes toxicity assessed as fold reduction in LDH release at 0.001 to 1000 nM incubated for 24 hrs by LDH assay; format: functional; conditions: dose 0.001-1000 nM
Summary of the method: (§3)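 Supernatant LDH read at 490 nm minus 690 nm background; maximum release from 2% Triton X-100 lysis; expressed as % LDH release relative to LPS ± SEM, n = 3.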

[7] = species on record: Mus musculus; test: Anti-inflammatory activity in zymosan-induced C57BL/6J mouse model of peritonitis assessed as change in polymorphonuclear cell count; format: functional, organism-based
Summary of the method: (§4)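 Male C57BL/6J mice (9 weeks) given zymosan 1 mg/mouse ip (40 mg/kg); compound (2 or 6 μg/kg) or dexamethasone (1 mg/kg) ip 30 min before and 1 h after zymosan. Peritoneal lavage 24 h post-zymosan; cells counted with Turk's solution, stained Ly6G/F4/80/CD11b, PMN as Ly6G⁺ by flow cytometry; % of vehicle + zymosan maximal response; n = 5 mice/group, one-way ANOVA.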

[8] = test system: Mus musculus; test: (§5) Anti-inflammatory activity in zymosan-induced C57BL/6J mouse model of peritonitis assessed as maximal response at 6 ug/kg, ip treated 30 mins prior to zymosan administration and once again 1 hr after zymosan administration and measured 24 hrs post zymosan injection by flow cytometry analysis (reference value: 100 %); format: functional; conditions: dose 6 µg/kg; time 24.5 hrs; summary of the method: as §4
[9] = species on record: Mus musculus; test: Anti-inflammatory activity in zymosan-induced C57BL/6J mouse model of peritonitis assessed as change in macrophage cell count; format: functional, organism-based
[10] = test system: Mus musculus; test: Anti-inflammatory activity in C57BL/6J mouse model of carrageenan-induced paw edema assessed as reduction in paw swelling at 2 ug/kg, ip administered 30 mins prior to carrageenan injection; format: functional, organism-based; conditions: dose 2.0 µg/kg
Summary of the method: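 Male C57BL/6 mice dosed 30 min before intraplantar 50 μL 1% carrageenan (saline in contralateral paw); test compound 2 μg/kg ip, naproxen 50 mg/kg po. Paw thickness difference tracked over time (to 72 h) with a lever gauge as edema index; mean ± SEM, n = 3 mice/group.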

[11] = test system: Mus musculus; test: Anti-inflammatory activity in zymosan-induced C57BL/6J mouse model of peritonitis assessed as reduced neutrophil influx at 6 ug/kg, ip treated 30 mins prior to zymosan administration (reference value: 100 %); set-up: scale not given: the % may be the effect or the level left; conditions: 0.5 h
[12] = species on record: Mus musculus; test: Anti-inflammatory activity in zymosan-induced C57BL/6J mouse model of peritonitis assessed as change in monocyte cell count; format: functional, organism-based
[13] = test system: THP-1; test: Cytotoxicity against human THP-1 monocytes assessed as LDH release at 0.001 to 1000 nM incubated for 24 hrs in absence of LPS by LDH assay; format: toxicity, cell-based; conditions: thp-1, 24 h, 1 µM, dose 0.001-1000 nM
Summary of the method: (§6)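 THP-1-Lucia monocytes (1 × 10⁵/well) exposed 24 h to compound without LPS (1 pM upward; 0.1% ethanol vehicle). Supernatant LDH absorbance at 490 nm with 690 nm background; 2% Triton X-100 lysis defined maximum release, untreated cells spontaneous release; expressed as % LDH release relative to LPS ± SEM, n = 3.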

[14] = test system: Mus musculus; test: as §5, with “total number of polymorphonuclear cells” for “maximal response”, “4.7 +/- 0.5 x10^6 /ml)” for “100 %)”; format: functional; conditions: dose 6 µg/kg; time 24.5 hrs; summary of the method: as §4
[15] = molecular target: T1, Nuclear factor NF-kappa-B complex (Homo sapiens); test: Inhibition of LPS-induced NF-kappaB activation in human THP-1 monocytes expressing luciferase gene at 0.01 to 100 nM pretreated for 30 mins followed by LPS stimulation and measured after 24 hrs by bioluminescence analysis; format: cell-based; conditions: dose 0.01-100 nM, time 24.5 hr
Summary of the method: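 Secreted luciferase in supernatant read with QUANTI-Luc by bioluminescence, normalized to BCA protein (lum/abs ratio, two replicates), expressed as % of LPS response; mean ± SEM, n = 3.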

[16] = test system: THP-1; test: Anti-inflammatory activity against human THP-1 monocytes assessed as reduction in LPS-induced IFNgamma release at 0.01 nM to 100 nM pretreated for 30 mins followed LPS stimulation and measured after 24 hrs by multiplex chemiluminescence detection method; format: functional; conditions: time 24.5 hrs; summary of the method: as §1
[17] = test system: THP-1; test: Anti-inflammatory activity against human THP-1 monocytes assessed as reduction in LPS-induced IFNgamma release pretreated for 30 mins followed LPS stimulation and measured after 24 hrs by multiplex chemiluminescence detection method; format: functional, cell-based; summary of the method: as §1
[18] = test system: THP-1; test: Cytotoxicity against human THP-1 monocytes assessed as LDH release at 1 pM incubated for 24 hrs in absence of LPS by LDH assay; format: toxicity, cell-based; conditions: thp-1, 24 h; summary of the method: as §6
[19] = test system: THP-1; test: Cytoprotection against LPS-stimulated human THP-1 monocytes toxicity assessed as reduction LDH release at 1 uM incubated for 24 hrs by LDH assay; format: functional; summary of the method: as §3
[20] = test system: Mus musculus; test: as §5, with “1 mg/kg,” for “6 ug/kg,”; format: functional; conditions: time 24.5 hrs; summary of the method: as §4
[21] = test system: Mus musculus; test: Anti-inflammatory activity in zymosan-induced C57BL/6J mouse model of peritonitis assessed as reduced neutrophil influx at 11 mg/kg, ip treated 1 hr prior to zymosan administration (reference value: 100 %); format: functional; set-up: scale not given: the % may be the effect or the level left
[22] = test system: THP-1; test: Cytotoxicity against human THP-1 monocytes assessed as LDH release at 1 uM incubated for 24 hrs in absence of LPS by LDH assay; format: toxicity, cell-based; conditions: thp-1, 24 h; summary of the method: as §6
[23] = test system: THP-1; test: Anti-inflammatory activity against human THP-1 monocytes assessed as reduction in LPS-induced IFNgamma release at 1 pM pretreated for 30 mins followed LPS stimulation and measured after 24 hrs by multiplex chemiluminescence detection method; format: functional, cell-based; conditions: time 24.5 hrs; summary of the method: as §1
[24] = molecular target: T1, Nuclear factor NF-kappa-B complex (Homo sapiens); test: Inhibition of TNFalpha-stimulated NF-kappaB activity (unknown origin) expressed in mouse primary smooth muscle cells at 1 nM pretreated for 30 mins followed by TNFalpha stimulation and incubated for 24 hrs by SEAP reporter gene assay; format: cell-based; conditions: THP-1, time 24.5 hrs; summary of the method: as §2

T1 sequence (P19838 whole entry, looked up): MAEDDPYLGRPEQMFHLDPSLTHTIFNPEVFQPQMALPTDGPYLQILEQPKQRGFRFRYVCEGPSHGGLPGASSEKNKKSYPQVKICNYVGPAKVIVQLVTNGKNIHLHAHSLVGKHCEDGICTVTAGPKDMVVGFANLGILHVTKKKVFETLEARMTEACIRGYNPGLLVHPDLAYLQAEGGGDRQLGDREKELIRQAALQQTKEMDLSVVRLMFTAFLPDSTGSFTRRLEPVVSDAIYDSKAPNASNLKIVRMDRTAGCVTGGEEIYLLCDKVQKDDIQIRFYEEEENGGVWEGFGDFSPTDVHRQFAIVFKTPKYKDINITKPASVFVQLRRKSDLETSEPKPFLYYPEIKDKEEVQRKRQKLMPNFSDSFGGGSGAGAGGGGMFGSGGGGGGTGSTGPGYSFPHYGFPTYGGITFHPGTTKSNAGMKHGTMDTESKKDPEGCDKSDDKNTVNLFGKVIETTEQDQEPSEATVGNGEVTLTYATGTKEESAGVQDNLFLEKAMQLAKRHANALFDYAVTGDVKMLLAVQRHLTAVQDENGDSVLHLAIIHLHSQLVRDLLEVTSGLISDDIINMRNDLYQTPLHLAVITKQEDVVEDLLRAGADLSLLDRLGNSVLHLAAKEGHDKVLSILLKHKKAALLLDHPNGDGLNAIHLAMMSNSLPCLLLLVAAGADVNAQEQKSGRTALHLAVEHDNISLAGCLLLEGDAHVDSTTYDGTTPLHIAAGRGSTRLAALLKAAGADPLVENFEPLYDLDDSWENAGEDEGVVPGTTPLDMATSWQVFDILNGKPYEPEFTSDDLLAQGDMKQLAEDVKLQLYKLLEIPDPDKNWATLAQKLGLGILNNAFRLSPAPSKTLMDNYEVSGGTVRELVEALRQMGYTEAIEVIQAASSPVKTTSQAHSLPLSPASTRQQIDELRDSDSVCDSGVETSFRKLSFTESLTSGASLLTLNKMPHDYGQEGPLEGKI
T1 sequence (Q00653 whole entry, looked up): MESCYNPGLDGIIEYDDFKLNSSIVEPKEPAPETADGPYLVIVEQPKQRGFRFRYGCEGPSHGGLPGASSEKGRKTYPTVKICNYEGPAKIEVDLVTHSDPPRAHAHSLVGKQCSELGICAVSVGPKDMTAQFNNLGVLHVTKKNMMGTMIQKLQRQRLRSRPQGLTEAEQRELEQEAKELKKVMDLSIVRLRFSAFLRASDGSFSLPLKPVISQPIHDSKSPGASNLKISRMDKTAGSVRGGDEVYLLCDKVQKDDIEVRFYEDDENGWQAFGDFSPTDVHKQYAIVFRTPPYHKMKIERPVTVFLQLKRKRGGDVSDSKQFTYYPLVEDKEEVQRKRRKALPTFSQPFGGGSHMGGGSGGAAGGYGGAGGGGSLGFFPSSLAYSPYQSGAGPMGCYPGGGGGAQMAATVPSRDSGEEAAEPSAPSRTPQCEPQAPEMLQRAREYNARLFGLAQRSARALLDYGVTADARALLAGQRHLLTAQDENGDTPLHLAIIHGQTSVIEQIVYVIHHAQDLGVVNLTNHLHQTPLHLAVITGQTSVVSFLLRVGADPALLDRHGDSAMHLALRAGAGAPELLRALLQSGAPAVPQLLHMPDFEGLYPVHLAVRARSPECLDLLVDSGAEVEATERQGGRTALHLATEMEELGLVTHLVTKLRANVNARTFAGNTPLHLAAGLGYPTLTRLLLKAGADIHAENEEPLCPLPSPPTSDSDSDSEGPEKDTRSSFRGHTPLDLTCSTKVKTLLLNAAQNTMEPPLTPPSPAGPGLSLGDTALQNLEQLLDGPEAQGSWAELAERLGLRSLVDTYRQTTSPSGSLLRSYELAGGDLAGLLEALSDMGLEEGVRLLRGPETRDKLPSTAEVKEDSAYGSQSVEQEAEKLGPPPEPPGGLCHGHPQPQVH
T1 sequence (Q04206 whole entry, looked up): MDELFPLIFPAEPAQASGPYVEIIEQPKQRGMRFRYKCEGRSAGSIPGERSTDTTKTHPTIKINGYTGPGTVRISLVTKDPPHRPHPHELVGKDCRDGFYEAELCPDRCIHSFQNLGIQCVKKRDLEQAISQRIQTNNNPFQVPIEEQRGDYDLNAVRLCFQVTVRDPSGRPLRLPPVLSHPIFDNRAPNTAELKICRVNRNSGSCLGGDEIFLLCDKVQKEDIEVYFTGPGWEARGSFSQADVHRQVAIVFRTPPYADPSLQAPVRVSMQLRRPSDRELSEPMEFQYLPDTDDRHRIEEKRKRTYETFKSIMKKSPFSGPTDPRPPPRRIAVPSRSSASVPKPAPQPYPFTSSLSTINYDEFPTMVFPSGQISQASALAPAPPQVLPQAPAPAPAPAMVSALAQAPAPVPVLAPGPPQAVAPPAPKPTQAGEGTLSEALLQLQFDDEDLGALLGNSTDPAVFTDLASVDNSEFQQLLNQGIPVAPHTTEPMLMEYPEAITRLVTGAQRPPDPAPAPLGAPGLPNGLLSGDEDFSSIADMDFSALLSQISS

Question: With `CCCCC[C@H](O)/C=C/C=C\C=C\C=C\[C@@H](O)[C@@H](O)CCCC(=O)O` [LIPOXIN A4] as the compound, how does the Activity [1] read?
Answer: Active

Question: And the Activity [2]?
Answer: Active

Question: And the Imax [3]?
Answer: 93%

Question: And the Activity [4]?
Answer: Active

Question: What about the inhibition [5] of the same compound?
Answer: Active

Question: For `CCCCC[C@@H](O)c1nc2ccccc2nc1/C=C/[C@@H](O)[C@@H](O)CCCC(=O)OC`, which “fold change (FC)” value [6] is on record?
Answer: 1.3

Question: And the Activity [7]?
Answer: inactive

Question: What about the Activity [8] of the same compound?
Answer: 68%

Question: And the Activity [9]?
Answer: inactive

Question: What about the Activity [2] of the same compound?
Answer: Active

Question: What about the Activity [10] of the same compound?
Answer: Active

Question: What about the Activity [11] of the same compound?
Answer: 22.5%

Question: And the Activity [12]?
Answer: inactive

Question: And the Activity [13]?
Answer: Non-Toxic

Question: What about the Activity [14] of the same compound?
Answer: 3.2 10^6/ml

Question: For `CCCCCCC[C@H](O)c1nc2ccccc2nc1/C=C/[C@@H](O)[C@@H](O)CCCC(=O)OC`, which Activity [13] is on record?
Answer: Non-Toxic

Question: `CCC[C@H](O)c1nc2ccccc2nc1/C=C/[C@@H](O)[C@@H](O)CCCC(=O)OC` was tested. Which Imax [15] did it give?
Answer: 30%

Question: What about the Imax [16] of the same compound?
Answer: 85%

Question: What about the IC50 [17] of the same compound?
Answer: 1 pM

Question: How did the Activity [18] turn out when `CCCCC[C@@H](O)c1c(/C=C/[C@@H](O)[C@@H](O)CCCC(=O)OC)nc(C)n1C` was run?
Answer: Non-Toxic

Question: `CCC[C@@H](O)c1nc2ccccc2nc1/C=C/[C@@H](O)[C@@H](O)CCCC(=O)OC` was tested. Which Imax [15] did it give?
Answer: 30%

Question: What about the Imax [16] of the same compound?
Answer: 85%

Question: And the Activity [13]?
Answer: Non-Toxic

Question: What about the IC50 [17] of the same compound?
Answer: 1 pM

Question: Which Activity [7] does the source give for `C[C@@H]1C[C@H]2[C@@H]3CCC4=CC(=O)C=C[C@]4(C)[C@@]3(F)[C@@H](O)C[C@]2(C)[C@@]1(O)C(=O)CO` [DEXAMETHASONE] here?
Answer: inactive

Question: And the Activity [19]?
Answer: inactive

Question: What about the Activity [20] of the same compound?
Answer: 51%

Question: And the Activity [9]?
Answer: inactive

Question: And the Activity [21]?
Answer: 33.5%

Question: And the Activity [22]?
Answer: Non-Toxic

Question: What about the Activity [12] of the same compound?
Answer: inactive

Question: With `CCCCC[C@@H](O)c1nc2ccccc2nc1/C=C/[C@H]1OC(C)(C)O[C@H]1CCCC(=O)OC` as the compound, how does the Activity [10] read?
Answer: inactive

Question: And the Activity [13]?
Answer: Toxic

Question: Which Imax [15] does the source give for `CCCCC[C@H](O)c1nc2ccccc2nc1/C=C/[C@@H](O)[C@@H](O)CCCC(=O)OC` here?
Answer: 25%

Question: And the Activity [3]?
Answer: inactive

Question: For `CCCCC[C@H](O)c1nc2ccccc2nc1/C=C/[C@H]1OC(C)(C)O[C@H]1CCCC(=O)OC`, which Activity [13] is on record?
Answer: Toxic

Question: With `CCCCC[C@@H](O)c1ccccc1/C=C/[C@@H](O)[C@@H](O)CCCC(=O)OC` as the compound, how does the Activity [23] read?
Answer: inactive

Question: What about the Activity [18] of the same compound?
Answer: Non-Toxic

Question: And the inhibition [24]?
Answer: Active
